Bioassay records as filed in PubChem BioAssay.
Shown are actives, neighbours in structure and some others; about 1.6% of the full set was active somewhere.
procasp7 counter – counter-screen: procaspase-7 (human) activation; recombinant procaspase-7, Ac-DEVD-pNA absorbance 405 nm; D23A/D198A/D206A triple mutant, cannot self-cleave; scale: DMSO 0, 5 µM enzyme 100; 330,000 compounds, 0.093% hits; AID 463210; P55210; activation, % at 8.5 µM;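 active = percent activation above the screen-wide mean plus 3 SD, cut at about 25% in these data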
Target sequence (P55210 whole entry D23A/D198A/D206A): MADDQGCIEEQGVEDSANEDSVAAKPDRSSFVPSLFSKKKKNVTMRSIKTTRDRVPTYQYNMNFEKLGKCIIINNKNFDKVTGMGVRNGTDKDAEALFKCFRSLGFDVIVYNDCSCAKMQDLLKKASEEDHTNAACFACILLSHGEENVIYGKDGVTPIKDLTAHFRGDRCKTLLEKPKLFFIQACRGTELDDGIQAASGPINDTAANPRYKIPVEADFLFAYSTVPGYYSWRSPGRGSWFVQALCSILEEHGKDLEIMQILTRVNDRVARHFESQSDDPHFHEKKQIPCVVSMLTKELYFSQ
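System: Uncleavable procaspase-7 mutant enzyme; Amount: 2 µM procaspase-7 mutant as dispensed; Schedule: 1 h compound preincubation, 2 h substrate cleavage, 25 °C; Measured by: 405 nm absorbance of p-nitroaniline; Evaluation: percent activation from buffer-corrected 0–120 min absorbance change; Control set: low DMSO alone, high DMSO plus 5 µM PC-7.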
Neddylation inh – blocks human cullin neddylation; P61081+Q13564; TR-FRET cullin neddylation, biochemical; calls only at 25 µM; 360,000 compounds, 0.58% hits; in the data active = inhibition above about 36%
proKLK7 act – proKLK7 (human) activation, primary screen. P49862. purified proKLK7, EDANS-DABCYL substrate fluorescence; 100% is mature enzyme control, 0% vehicle. 370,000 compounds, 0.9% hits. activation, % at 7 µM;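 active = activation above the mean of all tested compounds plus 3 SD, computed per campaign excluding outliers beyond control limits, cut at about 13% in these data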
procasp3 activ – activators of human procaspase-3; 330,000 compounds, 0.11% hits; activation, % at 8.5 µM; recombinant procaspase-3 D3A, Ac-DEVD-pNA absorbance 405 nm; P42574; AID 463141;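 active = activation above the mean of all tested compounds plus 3 SD, cut at about 21% in these data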;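 also: 0% = DMSO alone and 100% = DMSO wells spiked with extra 5 µM PC-3 D3A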
Target sequence (P42574 whole entry D9A/D28A/D175A): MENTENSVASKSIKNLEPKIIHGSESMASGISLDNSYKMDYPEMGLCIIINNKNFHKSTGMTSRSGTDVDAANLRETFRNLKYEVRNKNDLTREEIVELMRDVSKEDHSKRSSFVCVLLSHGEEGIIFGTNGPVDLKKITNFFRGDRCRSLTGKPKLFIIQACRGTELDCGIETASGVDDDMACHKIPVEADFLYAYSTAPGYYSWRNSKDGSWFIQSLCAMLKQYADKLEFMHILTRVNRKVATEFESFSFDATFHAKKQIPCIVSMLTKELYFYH
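Assay system – Procaspase-3 D3A mutant, all three cleavage aspartates alanine · Controls – DMSO-only low control, 5 µM PC-3 D3A high control · Schedule – 1 h compound preincubation, 2 h substrate hydrolysis at 25 °C · Signal – 405 nm absorbance of p-nitroaniline, reads at 0 and 120 min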
Neddyl conf – cullin neddylation inhibition, confirmation; shares compounds with Neddylation inh; TR-FRET cullin neddylation biochemical assay; calls only at 25 µM; 1,800 compounds, 13% hits; in the data active = inhibition above about 40%;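 also: neddylation substrate is the cullin 1 ring ligase complex with SKP2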
An asterisk follows results filed as active; i = inactive; / = no result given; + = active, no number.

SMILES | procasp7 counter | Neddylation inh | proKLK7 act | procasp3 activ | Neddyl conf
CCOc1ccc2[nH]c(=O)c(CN(CCO)C(=O)c3ccc(Br)cc3)cc2c1 | 13 | i | 0 | -1 | /
CC1CCCN(CCCNC(=O)c2nn(C)c3c2CSc2ccccc2-3)C1 (stereo not given) | -8 | i | 0 | -1 | /
C=CCN1C(=O)[C@@H](CC(=O)NCc2ccccc2)[C@]2(C(=O)OC)CCCCC=C12 | / | / | -1 | / | /
COc1cccc(C2=CC(c3ccc(OC)c(OC)c3OC)n3nnnc3N2)c1 (stereo not given) | -5 | i | 6 | 2 | /
CC(=O)N(C)c1cccc(-c2ccc3nnc(C)n3n2)c1 | 5 | + | 4 | 0 | /
CCOC(=O)C1=Nc2ccccc2C1=[N+]=[N-] | 2 | i | -2 | -4 | /
Cc1cc(-c2nc3ccccc3o2)c2ccccc2n1 | -3 | i | 2 | 9 | /
OC[C@@H]1[C@@H](c2ccc(Cl)cc2)C(c2cccc(Cl)c2)=NN1c1ccccc1 | 0 | / | -258 | 18 | /
CCc1c(C)c(C#N)c2nc3ccccc3n2c1NCCOC | 0 | + | 2 | -8 | /
CN1CCN(Cc2cc(=O)oc3ccc(Cl)cc23)CC1 | 9 | i | 0 | 3 | /
Nn1c(SCC(=O)N2c3ccccc3Sc3ccc(Cl)cc32)nnc1-c1n[nH]c2c1CCC2 | / | / | 0 | / | /
COC(=O)[C@]12C[C@H](CC(=O)NCc3cccs3)C(=O)N(Cc3cccc4ccccc34)C1=C[C@H](C1CCCC1)O[C@@H]2C | / | / | 0 | / | /
O=c1c(-c2cccnc2)nc2ccccc2n1C(c1ccccn1)c1nc2ccccc2[nH]1 (stereo not given) | / | + | 0 | / | i
O=C(Nc1cccc(-c2cn3ccccc3n2)c1)c1cccc(Cl)c1 | 5 | + | -1 | -7 | /
CCN(CC)CCCN(Cc1cc2cc3c(cc2[nH]c1=O)OCO3)C(=S)NCCCN(C)C | 1 | + | 3 | -2 | i
COc1ccc(CCNC(=O)c2cc(C3CC3)nc3c2cnn3C(C)C)cc1OC | -3 | i | 0 | 2 | /
COc1cc2ccccc2cc1C(=O)OCC(=O)N(CC(C)C)c1c(N)n(Cc2ccccc2)c(=O)[nH]c1=O | 3 | + | -3 | 6 | i
CCc1ccccc1Cn1c(=O)oc2cccnc21 | 1 | + | 1 | -2 | i
C=CCNC(=S)NNC(=O)c1ccc(=O)n(Cc2ccccc2)c1 | 4 | i | 0 | -4 | /
O=C(O)c1ccc(-n2nnnc2Oc2cccc3cccnc23)cc1 | 4 | i | 0 | 0 | /
Cc1ccc(N(CC(=O)N2CCCCCC2)S(C)(=O)=O)cc1 | / | i | 1 | / | /
CCOC(=O)c1[nH]cnc1C(=O)N1CCC(C)CC1 | 14 | i | 0 | -2 | /
CCn1c(/C=C/c2ccccc2)nc2ccccc21 | 11 | / | 12 | 7 | /
O=C(CCn1nnc(-c2cccs2)n1)N1CCOCC1 | / | / | 0 | / | /
COc1cc2cc(-c3ccc(OC)c(OC)c3C)nc(N)c2cc1OC | 12 | + | 0 | -5 | i
SMILES | procasp7 counter | Neddylation inh | proKLK7 act | procasp3 activ | Neddyl conf
CC(C)c1[nH]nc2c1C(c1cccc(C(F)(F)F)c1)NC2=O (stereo not given) | / | / | -1 | / | /
COc1ccc2c(c1)CN1C(=O)N(Cc3ccc(F)cc3)S(=O)(=O)CC21 (stereo not given) | / | / | 1 | / | /
CCCc1[nH]nc2c1C(c1cc(OC)cc(OC)c1)C(C#N)=C(N)O2 (stereo not given) | -12 | i | 0 | -11 | /
CN(C)CCNC(=O)c1coc(=O)c(Br)c1 | 6 | / | -6 | -2 | /
COCCN1C=C(C(=O)OC)C(c2cc3c(cc2Br)OCO3)C(C(=O)OC)=C1 | 1 | / | / | 2 | /
COc1ccc(-c2cc(NC=O)c3ncc(-c4cccc(OC)c4)n3c2)cc1 | / | i | 0 | / | /
CC(C)[C@H]1Cn2nnc(-c3ccccc3)c2Cn2c3ccccc3c(=O)n21 | / | / | 0 | / | /
CCCn1c(SCC(=O)N2N=C3/C(=C/c4ccc(OC)cc4)CCCC3C2c2ccc(OC)cc2)n[nH]c1=O (stereo not given) | -3 | + | -2 | 1 | i
c1ccc(Cn2c(SCc3cn4cccnc4n3)nnc2-c2ccco2)cc1 | -3 | + | 1 | -1 | i
CCN(CC)c1ccc(/C=N/NC(=O)CC(C)C)cc1 | -2 | + | 2 | -6 | +
Cc1cc(NS(=O)(=O)c2ccc(NC(=O)c3cc4c(=O)n5ccccc5nc4s3)cc2)nc(C)n1 | / | + | 0 | / | +
COc1ccc(/C=C/C(=O)OCC(=O)Nc2nnc(-c3ccccc3)o2)c(OC)c1 | / | i | 2 | / | /
Cc1nc2cc(F)ccc2n1C1CCN(C(=O)c2c(F)cccc2F)CC1 | 3 | + | -3 | 0 | i
COc1ccc(S(=O)(=O)N2CCC3(CC2)CC(=O)c2ccccc2O3)cc1OC | -2 | i | -1 | 9 | /
CCC(NC(=O)c1ccc([N+](=O)[O-])cc1[N+](=O)[O-])c1ccccc1 (stereo not given) | -6 | i | 1 | -4 | /
COc1ccc(CCN(C)C(=O)CN2C(=O)NC3(CCCCC3C)C2=O)cc1OC (stereo not given) | 5 | + | 1 | 1 | i
O=C(O)c1cccc(N2CCCC2)c1 | 4 | + | -8 | 9 | /
COc1cc(/C=N/n2nnnc2N)cc(OC)c1OC | 5 | + | 1 | -1 | i
CCCC(=O)N1CCC(NS(=O)(=O)c2ccc3c(c2)CCN3C(C)=O)CC1 | / | / | 0 | / | /
CC(C)CNC(=O)c1coc(=O)c(Br)c1 | -22 | i | 27* | -5 | /
Nc1nc2ccccc2nc1N | 12 | + | 1 | -5 | +
COc1c2c(nc3occc13)C(CC=C(C)C)(OC)C(=O)C=C2 (stereo not given) | -3 | i | 0 | 3 | /
CCC(=O)Oc1ccc2oc(=O)cc(C)c2c1 | -9 | i | 1 | -7 | /
Cc1cc2nc(C)c(=O)n(C)c2cc1C | -1 | + | 1 | -4 | i
c1ccc(SCc2cn3cccnc3n2)nc1 | -3 | / | -3 | 0 | /
O=C(N/N=C/c1ccc(-c2cccc(C(F)(F)F)c2)o1)c1ccccc1O | 1 | + | 0 | -13 | i
COC(=O)c1cc2c(c3c4cc(C)ccc4n(S(=O)(=O)c4cccc(C)c4)c13)C(=O)N(Cc1ccc(N(C)C)cc1)C2 | / | / | -1 | / | /
COC(=O)CSc1nnc(-c2n[nH]c3c2CCC3)n1N | / | / | 0 | / | /
O=C1OC(c2ccccc2)=N/C1=C\C=C\c1ccco1 | -3 | + | 1 | 2 | i
Cc1cc2[nH]c3ccccc3c2c(C)n1 | 9 | + | 0 | -5 | i
